Measured values reported in PubChem BioAssay.
Active and inactive are the calls of the source.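 The calls were made as follows, unless noted: active = potentiation averaged over duplicate wells exceeding buffer-only control mean by more than 3 SD; inactive = the rest.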

Tests used:
[1] = nonspecific flux increase, KCNQ1-free cells – parental CHO cells, counter-screen for KCNQ1 potentiator project (AID 493006;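 active = duplicate-averaged activation above buffer control mean plus 5 SD of those controls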); details: parental CHO-K1 cells, FluxOR thallium flux, at 10 µM; active compounds read high
In short: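 Test system: parental CHO-K1 cells, FluxOR dye-loaded / Probe or stimulus: potassium plus thallium depolarizing stimulus, 5x stock 12.5 mM K2SO4, Tl2SO4 / Timing: overnight 37 °C plating, 90 min dye, 20 min dark compound / Measured by: kinetic thallium-flux fluorescence / Read-out: max-minus-min fluorescence over baseline, percent of buffer-to-R-L3 span / Benchmarks: buffer and R-L3 controls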

[2] = biological target: Potassium voltage-gated channel subfamily KQT member 1 (Homo sapiens) (UniProt P51787); assay: enhancement of KCNQ1 channel thallium flux – FluxOR thallium flux, CHO cells, duplicates, confirmation (AID 493007); details: KCNQ1 cell line, FluxOR thallium flux fluorescence, at 10 µM; active compounds read high, % of reference activator effect, buffer zero;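 as to outcome: cells depolarized by a potassium plus thallium sulfate stimulus after compound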;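 as to potentiation: 0% = buffer-only wells and 100% = R-L3 activator control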
Sequence of Potassium voltage-gated channel subfamily KQT member 1 (Homo sapiens) (P51787 whole entry, looked up): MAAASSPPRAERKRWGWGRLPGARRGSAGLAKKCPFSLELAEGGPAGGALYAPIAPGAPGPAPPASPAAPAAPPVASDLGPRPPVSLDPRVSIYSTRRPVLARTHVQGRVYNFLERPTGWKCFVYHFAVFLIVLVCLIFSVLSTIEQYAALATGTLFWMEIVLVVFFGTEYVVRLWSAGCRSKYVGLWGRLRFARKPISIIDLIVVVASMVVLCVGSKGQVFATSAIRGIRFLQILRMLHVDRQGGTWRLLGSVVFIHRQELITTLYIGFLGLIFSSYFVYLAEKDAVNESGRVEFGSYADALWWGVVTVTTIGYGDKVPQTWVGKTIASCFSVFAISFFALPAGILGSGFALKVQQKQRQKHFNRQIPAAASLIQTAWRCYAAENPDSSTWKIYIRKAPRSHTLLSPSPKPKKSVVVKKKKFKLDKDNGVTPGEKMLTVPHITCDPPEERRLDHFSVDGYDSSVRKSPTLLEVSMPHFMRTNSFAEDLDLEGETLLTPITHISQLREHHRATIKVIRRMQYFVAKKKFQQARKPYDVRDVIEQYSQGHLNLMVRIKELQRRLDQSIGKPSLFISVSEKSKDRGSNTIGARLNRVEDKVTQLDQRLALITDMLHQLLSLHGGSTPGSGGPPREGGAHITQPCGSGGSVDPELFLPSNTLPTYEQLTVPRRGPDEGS
In short: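 Assay system: CHO cells carrying KCNQ1 | Controls: Buffer and R-L3 controls | Schedule: FluxOR dye loading 90 min, compound exposure 20 min, room temperature | Read-out: Baseline-normalized fluorescence change, percent of buffer-to-R-L3 range | Replicates: Each compound tested in duplicate | Technique: Kinetic thallium influx fluorescence with FluxOR dye, 10 s baseline, 110 s post-stimulus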

[3] = biological target: Potassium voltage-gated channel subfamily KQT member 2 (Rattus norvegicus) (UniProt O88943); assay: KCNQ2 thallium flux enhancement – KCNQ2-CHO-K1 cells, selectivity assay for KCNQ1 potentiator project (AID 493009;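 active = mean duplicate potentiation above the buffer control mean plus 5 SD of buffer wells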;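 also: assay conditions were tuned for KCNQ1 rather than KCNQ2 modulators; signal is max minus min fluorescence divided by baseline after thallium stimulus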); details: FluxOR thallium flux fluorescence, at 10 µM; active compounds read high, scaled: buffer 0, activator control 100
Sequence of Potassium voltage-gated channel subfamily KQT member 2 (Rattus norvegicus) (O88943 whole entry, looked up): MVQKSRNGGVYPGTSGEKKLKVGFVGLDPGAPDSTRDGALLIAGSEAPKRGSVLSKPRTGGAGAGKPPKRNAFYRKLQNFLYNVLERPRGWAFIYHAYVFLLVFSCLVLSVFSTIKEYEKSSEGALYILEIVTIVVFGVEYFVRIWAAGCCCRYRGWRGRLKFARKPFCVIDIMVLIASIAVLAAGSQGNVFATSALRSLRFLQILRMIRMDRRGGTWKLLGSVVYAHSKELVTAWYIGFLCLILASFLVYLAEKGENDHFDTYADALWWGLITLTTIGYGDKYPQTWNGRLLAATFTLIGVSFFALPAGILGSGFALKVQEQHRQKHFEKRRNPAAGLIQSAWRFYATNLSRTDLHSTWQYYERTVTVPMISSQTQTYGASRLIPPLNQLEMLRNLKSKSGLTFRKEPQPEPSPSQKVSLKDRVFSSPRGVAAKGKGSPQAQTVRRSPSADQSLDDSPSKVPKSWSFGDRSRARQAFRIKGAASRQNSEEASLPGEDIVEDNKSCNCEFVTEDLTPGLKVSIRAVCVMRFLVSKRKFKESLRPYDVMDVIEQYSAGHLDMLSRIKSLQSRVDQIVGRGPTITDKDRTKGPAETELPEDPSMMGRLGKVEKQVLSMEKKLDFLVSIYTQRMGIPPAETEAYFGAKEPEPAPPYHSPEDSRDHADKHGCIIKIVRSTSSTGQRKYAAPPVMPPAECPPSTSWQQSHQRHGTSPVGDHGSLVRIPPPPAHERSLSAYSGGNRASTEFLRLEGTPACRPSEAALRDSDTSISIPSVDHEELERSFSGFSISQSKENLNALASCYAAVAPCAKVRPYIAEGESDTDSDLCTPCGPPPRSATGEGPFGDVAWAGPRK

[4] = biological target: Potassium voltage-gated channel subfamily KQT member 1 (Homo sapiens) (UniProt P51787); assay: KCNQ1 activators by electrophysiology – IonWorks patch clamp, KCNQ1-CHO cells, orthogonal assay for KCNQ1 potentiator project, confirmation (AID 493184;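 active = current rise at least 3 SD above the untreated control mean in each of two repeat wells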); details: automated patch clamp current, at 10 µM; active compounds read high
In short: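 Material: KCNQ1-expressing CHO cells; doses: 10 µM final, single point; probe or stimulus: voltage step from -90 mV holding to +40 mV, 2,000 ms; signal: automated voltage clamp, amphotericin B perforated patch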

Compound	outcome [1]	outcome [2]	outcome [3]	outcome [4]	potentiation [2]	activation [1]	potentiation [3]
CCc1ccc2[nH]c(C(=O)Nc3ccc(F)cc3Br)cc2c1	inactive	inactive	inactive	inactive			
CCOC(=O)C1CCCN(C(=O)C2CCN(S(=O)(=O)c3ccc4ccccc4c3)CC2)C1 (stereo not given)	inactive	inactive	inactive	inactive			
O=C(NNC(=O)c1ccc(Cl)c(Cl)c1)c1ccncc1	inactive		inactive	inactive	18.5% (active)		
O=C(Nc1nnc(-c2ccc(Cl)cc2)o1)c1ccccc1Br				inactive	86.5% (active)	228% (active)	234% (active)
COCCCn1c(=S)[nH]c2sc3c(c2c1=O)CCCC3				inactive	138% (active)	366% (active)	346% (active)
CCOc1ccccc1NC(=O)C(=O)CC(=O)c1cccc(OC)c1				inactive	87% (active)	216% (active)	280% (active)
COC(=O)CSc1nc(N)c2c3c(sc2n1)C(c1ccccc1)SC(c1ccccc1)C3 (stereo not given)	inactive	inactive	inactive	inactive			
Cc1cc2ccccn2c1C(=S)NC(=O)c1ccccc1				inactive	102% (active)	290% (active)	370% (active)
COc1ccc(/C=N/NC(=O)c2[nH]nc3c2CCc2ccccc2-3)cc1OC				inactive	85% (active)	240% (active)	228% (active)
Cc1cc(S(=O)(=O)N2CCOCC2)ccc1OCC(=O)Nc1ccc(Br)cc1F	inactive	inactive	inactive	inactive			
CCCS(=O)(=O)c1c(S(=O)(=O)CCC)c2ccc(C(N)=O)cn2c1C(=O)c1ccccc1	inactive	inactive	inactive	inactive			
COc1ccc(-c2csc(NC(=S)NC(=O)c3cccs3)n2)cc1OC	inactive			inactive	40% (active)		216% (active)
COc1ccc(N(Cc2ccccc2)S(=O)(=O)c2cccc(C(=O)O)c2)cc1	inactive	inactive	inactive	inactive			
Cc1ccc(-c2nc3ccccc3o2)cc1NC(=S)NC(=O)c1cc2ccccc2o1	inactive		inactive	inactive	21.5% (active)		
CC1CCN(c2ccccc2NC(=S)NC(=O)c2cccs2)CC1			inactive	inactive	54% (active)	139% (active)	
CCCn1cc(NC(=O)c2cc(-c3ccccc3)on2)cn1	inactive		inactive	inactive	25% (active)		
CCCCN(CCCC)C(=S)N/N=C/c1c(C)[nH]n(-c2ccccc2)c1=O				inactive	123% (active)	198% (active)	239% (active)
O=Cc1ccccc1OCCCOc1cccc2cccnc12	inactive	inactive	inactive	inactive			
CC(C)NC(=O)C1CCN(c2ccc(S(=O)(=O)N3CCOCC3)cc2Cl)CC1	inactive	inactive	inactive	inactive			
Nc1ccccc1OCCOCCOc1ccccc1N	inactive	inactive	inactive	inactive			
Cc1c(C(=O)NC(=S)NCc2cccnc2)oc2ccccc12	inactive	inactive	inactive	inactive			
COC(=O)c1sc(NC(=S)NC(=O)c2ccc(C)cc2)nc1C				inactive	50.5% (active)	172% (active)	188% (active)
O=c1c2ccccc2nc(-c2ccc(Cl)c(Cl)c2)n1O				inactive	244% (active)	518% (active)	558% (active)
COc1ccc(-n2cc(CNC3CCN(C)CC3)c(-c3cccc(F)c3)n2)cc1			inactive	inactive	31% (active)	142% (active)	
CC1=CC(=O)C=C(C)C1=NOS(=O)(=O)c1ccccc1	inactive	inactive	inactive	inactive			
Cc1ccc(OCC(=O)NNC(=O)C(=O)NC(C)(C)C)cc1				inactive	43% (active)	170% (active)	176% (active)
CC(C)c1nc2sc3c(=S)nc[nH]c3c2c2c1CCC2				inactive	194% (active)	247% (active)	310% (active)
NC(=O)c1ccccc1NC(=O)N1CCOCC1	inactive	inactive	inactive	inactive			
COc1ccc(NC(=O)C(=O)NNC(=O)c2ccc(Cl)cc2Cl)cc1				inactive	200% (active)	412% (active)	492% (active)
CC1CCc2sc(-c3n[nH]c(=S)o3)cc2C1 (stereo not given)				inactive	30% (active)	207% (active)	179% (active)
